# Calls of active or inactive are those of the source.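 The calls were made as follows, unless noted: active = Her2 level under about 52% in both replicate screens, with viability over 70% of control (limit read from the data); inconclusive = Her2 under the limit in one screen only, or viability under 70%; inactive = Her2 level above the set limit.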
# Tests used:
# [1] = Her2 expression decrease, cell viability multiplex – SKBR3 breast tumor cells, AlphaScreen, ATP viability, primary screen (AID 461); conditions: SKBR3 Her2 protein level, 18-24 h, measured here: SKBR3 viability, ATP luminescence, at 10 µM;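 as to Her2 level: lower value means less Her2 protein in the cells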;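 as to viability: percent of carrier control wells set as 100% viability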
# [2] = target: Receptor tyrosine-protein kinase erbB-2 (Homo sapiens) (UniProt P04626); test: as above; conditions: 18-24 h, at 10 µM, stronger effect = lower value
# [3] = reduced viability of SK-BR-3 breast cancer cells – cell-based, 24 h, human, pilot screen (AID 572;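 active = viability at or below 10% of carrier control in both of two separate runs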;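 also: compound exposure lasted between 18 and 24 h rather than exactly 24 h; 100% = carrier-treated control wells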); conditions: SK-BR-3 viability, CellTiter-Glo luminescence, at 10 µM, stronger effect = lower value
# [4] = HUVEC growth inhibition – cell-based, human, primary screen (AID 575;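 active = viability at or below 30% in both replicate assays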;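 also: 100% = median of untreated cell wells with 0.1% DMSO on each plate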); conditions: HUVEC proliferation, CellTiter-Glo luminescence, 72 h; at 10 µM; stronger effect = lower value
# Procedure, shortened: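 system = HUVEC primary cells | amount = 1250 cells/well | buffer or medium = supplemented EBM, 2% fetal bovine serum | dosing = single-point 10 µM, DMSO 0.1% final | times = 72 h compound incubation | detection = CTG luminescence | read-out = % viability relative to median vehicle-well signal on each plate | control set = vehicle and MePR control wells | format = collagen-coated 384-well format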
# [5] = H69AR cell proliferation blockers – human, duplicate replicates, primary screen (AID 580;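 active = viability at or under a set limit in both replicates, limit being median viability minus 3 SD, cut at about 48% in these data, passing the limit was not always enough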;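 also: 100% = mean luminescence of untreated wells and 0% = no signal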); conditions: H69AR lung tumor cells viability, ATP luminescence, 72 h; at 10 µM; stronger effect = lower value
# [6] = MRP1 drug-resistance reversers in H69AR cells – cell-based, doxorubicin co-treatment, pilot screen (AID 601;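 active = viability loss from added drug above about 55%, and viability with drug at most 40%, in both replicates, limit read from the data, passing the limit was not always enough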); conditions: CellTiter-Glo, 72 h, at 10 µM; for differential viability (reversal): stronger effect = higher value
# [7] = yeast transport mutant growth inhibition pilot in 384-well plates, post-Golgi transport modulator project (AID 636; in the data active = inhibition above about 31%); conditions: absorbance 615 nm, about 18 h, stronger effect = higher value
# [8] = growth suppression of yeast trafficking mutant, preliminary HTS, modulators of trafficking downstream of Golgi apparatus project, 1536-format plate, OD 615 nm (AID 637; in the data active = inhibition above about 30%); conditions: yeast transport mutant growth, absorbance 615 nm, 18 h; stronger effect = higher value
# [9] = H69AR cells + 2 uM doxorubicin, measured here: viability with 2 uM doxorubicin, stronger effect = lower value
# [10] = H69AR cells, compound alone cytotoxicity
# Sequence of Receptor tyrosine-protein kinase erbB-2 (Homo sapiens) (P04626 whole entry, looked up): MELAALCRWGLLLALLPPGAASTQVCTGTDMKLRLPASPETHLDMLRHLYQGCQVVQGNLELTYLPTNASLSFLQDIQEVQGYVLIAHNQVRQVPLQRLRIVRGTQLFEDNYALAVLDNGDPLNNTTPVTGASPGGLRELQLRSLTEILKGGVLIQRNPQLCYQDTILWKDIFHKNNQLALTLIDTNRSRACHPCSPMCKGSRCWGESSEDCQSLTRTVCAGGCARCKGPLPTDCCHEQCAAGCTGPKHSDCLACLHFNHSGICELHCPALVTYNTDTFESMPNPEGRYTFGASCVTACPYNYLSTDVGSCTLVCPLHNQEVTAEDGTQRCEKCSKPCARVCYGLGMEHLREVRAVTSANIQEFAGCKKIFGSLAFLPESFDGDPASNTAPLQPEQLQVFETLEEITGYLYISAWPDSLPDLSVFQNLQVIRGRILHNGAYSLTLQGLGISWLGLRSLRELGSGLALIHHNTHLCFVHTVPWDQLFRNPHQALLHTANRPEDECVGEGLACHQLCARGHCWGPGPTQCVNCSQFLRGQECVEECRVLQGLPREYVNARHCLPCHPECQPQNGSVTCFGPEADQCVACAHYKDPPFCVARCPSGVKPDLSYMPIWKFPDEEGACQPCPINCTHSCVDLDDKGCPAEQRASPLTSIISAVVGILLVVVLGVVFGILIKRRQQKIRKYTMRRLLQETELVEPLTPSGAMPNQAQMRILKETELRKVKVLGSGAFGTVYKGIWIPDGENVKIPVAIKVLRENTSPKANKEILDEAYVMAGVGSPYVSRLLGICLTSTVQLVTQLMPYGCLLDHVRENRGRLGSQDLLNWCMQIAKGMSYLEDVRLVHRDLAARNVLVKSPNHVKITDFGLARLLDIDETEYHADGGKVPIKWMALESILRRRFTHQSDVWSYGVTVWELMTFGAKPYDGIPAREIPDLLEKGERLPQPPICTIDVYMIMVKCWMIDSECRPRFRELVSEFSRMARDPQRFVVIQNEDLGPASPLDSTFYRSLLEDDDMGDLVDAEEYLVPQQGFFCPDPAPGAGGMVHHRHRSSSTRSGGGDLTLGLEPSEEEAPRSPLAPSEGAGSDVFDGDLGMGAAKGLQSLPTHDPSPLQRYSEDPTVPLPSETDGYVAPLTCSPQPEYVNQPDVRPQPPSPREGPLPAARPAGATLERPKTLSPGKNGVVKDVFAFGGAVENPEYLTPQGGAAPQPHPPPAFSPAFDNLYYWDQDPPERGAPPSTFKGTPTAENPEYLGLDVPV
SMILES,viability [1] [%],Her2 level [2],viability [3],viability [4],viability [5],differential viability (reversal) ([6]; H69AR cells + 2 uM doxorubicin),"viability [6, 9] [%]","viability [6, 10] [%]",inhibition [7],inhibition [8]
CCC(C)(C)NC(=O)CN(C(=O)c1snc(C(N)=O)c1N)c1ccc2c(c1)OCO2,104,94% (inactive),104% (inactive),110% (inactive),110% (inactive),7.68% (inactive),102,110,-4.93% (inactive),-1.27% (inactive)
COc1ccc(-c2c(=O)n(OCc3ccccn3)c3ccccc3[n+]2[O-])cc1OC,105,98% (inactive),105% (inactive),87.6% (inactive),89.2% (inactive),-2.4% (inactive),91.6,89.2,-4% (inactive),-3.65% (inactive)
Cc1cc(C)cc(-n2ccnc2SCC(=O)Nc2ccc3c(c2)OCCO3)c1,119,93.5% (inactive),119% (inactive),90.7% (inactive),99.3% (inactive),8.09% (inactive),91.2,99.3,-6.05% (inactive),-0.91% (inactive)
N#Cc1cnn(Cc2ccc(Cl)cc2)c1N,92,97.5% (inactive),92% (inactive),92.7% (inactive),95.4% (inactive),10.4% (inactive),84.9,95.4,-7.03% (inactive),-7.21% (inactive)
COc1ccc(N2CCN(CCNS(=O)(=O)c3cccc4nsnc34)CC2)cc1,98,91% (inactive),98% (inactive),102% (inactive),91.1% (inactive),-2.98% (inactive),94.1,91.1,-5.2% (inactive),1.11% (inactive)
CCOC(=O)CSc1nn(C)c(=S)s1,97.5,106% (inactive),97.5% (inactive),73.2% (inactive),102% (inactive),7.25% (inactive),94.9,102,-2.4% (inactive),-1.5% (inactive)
COC(=O)CN(c1ccc(F)cc1)S(=O)(=O)c1ccccc1,91.5,109% (inactive),91.5% (inactive),122% (inactive),92.1% (inactive),-0.7% (inactive),92.8,92.1,0.13% (inactive),-3.93% (inactive)
CN1CCN(C(=O)c2cnn3c(C(F)F)cc(C4CC4)nc23)CC1,95,88.5% (inactive),95% (inactive),103% (inactive),94.4% (inactive),9.3% (inactive),85.1,94.4,-2.63% (inactive),3.23% (inactive)
COc1ccccc1C(=O)NC(C)C(c1cccs1)N1CCN(C)CC1 (stereo not given),103,149% (inactive),103% (inactive),78.9% (inactive),91.1% (inactive),-0.4% (inactive),91.5,91.1,1.58% (inactive),-6.67% (inactive)
CC(C)=CCSc1nnc(CCNC(=O)OC(C)(C)C)o1,96,85.5% (inactive),96% (inactive),87.2% (inactive),96.6% (inactive),17.2% (inactive),79.3,96.6,-4.8% (inactive),16.6% (inactive)
O=C(OCCCN1C(=O)c2ccccc2C1=O)c1ccco1,102,105% (inactive),102% (inactive),96% (inactive),95.2% (inactive),1.29% (inactive),93.9,95.2,0.79% (inactive),-0.16% (inactive)
CCOC(=O)CSC1=C(C#N)C(c2ccc(Cl)cc2)C(C(=O)OC)C(=O)N1 (stereo not given),104,143% (inactive),104% (inactive),85.4% (inactive),88.5% (inactive),0.1% (inactive),88.4,88.5,-4.74% (inactive),4.83% (inactive)
Cc1cc(NC(=O)CSc2nccn2-c2ccc(Cl)cc2)no1,91.5,103% (inactive),91.5% (inactive),111% (inactive),106% (inactive),28% (inactive),78.1,106,-1.56% (inactive),-2.38% (inactive)
O=C1OC(N2CCN(c3ccccn3)CC2)c2ccccc21 (stereo not given),94,80.5% (inactive),94% (inactive),105% (inactive),96.8% (inactive),7.36% (inactive),89.4,96.8,-4.53% (inactive),1.48% (inactive)
Cn1c(=O)cc(SCC(=O)NCC2CCCO2)c2ccc(Cl)cc21 (stereo not given),88.5,88% (inactive),88.5% (inactive),89% (inactive),85.1% (inactive),-4% (inactive),89.1,85.1,-0.26% (inactive),-3.71% (inactive)
CCN(CC)C(=O)c1ccc(NS(=O)(=O)c2ccccc2)cc1,89.5,130% (inactive),89.5% (inactive),111% (inactive),86.1% (inactive),-1.12% (inactive),87.3,86.1,-1.32% (inactive),-3.44% (inactive)

SMILES,viability [1] [%],Her2 level [2],viability [3],viability [4],viability [5],differential viability (reversal) ([6]; H69AR cells + 2 uM doxorubicin),"viability [6, 9] [%]","viability [6, 10] [%]",inhibition [7],inhibition [8]
Cc1cc2c(c(=O)o1)C(C13C=CC(CC1)C3)C(C#N)=C(N)O2 (stereo not given),124,94.5% (inactive),124% (inactive),90.1% (inactive),99.8% (inactive),13.2% (inactive),86.6,99.8,-6.4% (inactive),-5.97% (inactive)
Cc1ccc(CCNC(=O)C2CCN(S(=O)(=O)c3cccc4nsnc34)CC2)cc1,93.5,108% (inactive),93.5% (inactive),107% (inactive),95.6% (inactive),-3.61% (inactive),99.2,95.6,2.13% (inactive),0.33% (inactive)
COc1cc(C(Nc2ccc3c(c2)OCO3)C(=O)NC2CCCCC2)cc(OC)c1OC (stereo not given),74.5,75% (inactive),74.5% (inactive),94.2% (inactive),93% (inactive),-6.39% (inactive),99.4,93,-4.32% (inactive),7.94% (inactive)
Cc1nnc(NC(=O)CSc2nnc(-c3ccc(S(=O)(=O)N4CCCC4)cc3)n2C)s1,93,88.5% (inactive),93% (inactive),104% (inactive),99% (inactive),6.45% (inactive),92.6,99,-2.8% (inactive),-2.1% (inactive)
CCC12CN3CC(CC)(CN(C1)C3c1ccc(OC(C)C)cc1)C2=O (stereo not given),94,92% (inactive),94% (inactive),110% (inactive),105% (inactive),10.7% (inactive),94.6,105,-3.78% (inactive),-0.95% (inactive)
CN1CCN(c2ncnc3c2cnn3-c2ccc(Cl)cc2)CC1,109,94% (inactive),109% (inactive),53.6% (inactive),89.3% (inactive),1.02% (inactive),88.3,89.3,-0.27% (inactive),2.5% (inactive)
O=C(C1CCC(CNS(=O)(=O)c2cccc3cccnc23)CC1)N1CCCC1 (stereo not given),98.5,104% (inactive),98.5% (inactive),99.9% (inactive),99.9% (inactive),3.37% (inactive),96.6,99.9,-1.07% (inactive),-6.72% (inactive)
CCOc1cccc(Oc2ccc(C(F)(F)F)cn2)c1,99,93.5% (inactive),99% (inactive),99.6% (inactive),99.9% (inactive),6.58% (inactive),93.3,99.9,-7.33% (inactive),0.81% (inactive)
COc1ccc(S(=O)(=O)N(CCN2CCOCC2)Cc2cc(OC)ccc2OC)cc1,91,88.5% (inactive),91% (inactive),96.2% (inactive),70% (inactive),3.16% (inactive),66.8,70,-3.25% (inactive),-5.08% (inactive)
CN(C)c1ccc(C(=O)OCC(=O)NC2CCCCC2)cc1,106,97% (inactive),106% (inactive),98.1% (inactive),91.5% (inactive),8.63% (inactive),82.9,91.5,-5.6% (inactive),5.81% (inactive)
CC(=O)NC1CC2CCCC(C1)N2CC(=O)Nc1ccccc1 (stereo not given),95.5,97% (inactive),95.5% (inactive),88.9% (inactive),96.7% (inactive),11.4% (inactive),85.2,96.7,0.13% (inactive),-6.98% (inactive)
COc1ccc(Cn2c(=O)[nH]c3cc(C(=O)NCCCN4CCCC4)ccc3c2=O)cc1,106,94% (inactive),106% (inactive),103% (inactive),92.3% (inactive),6.71% (inactive),85.6,92.3,-7.03% (inactive),4.33% (inactive)
CCOC(=O)C1CCN(C(=O)Nc2ccc3snnc3c2)CC1,96.5,88.5% (inactive),96.5% (inactive),92.2% (inactive),94.9% (inactive),5.87% (inactive),89,94.9,-6.08% (inactive),-0.67% (inactive)
CCOc1ccc(NC(=O)CN2CCN(CC(=O)c3ccc(OCC)cc3)CC2)cc1,95,89% (inactive),95% (inactive),77.8% (inactive),89.3% (inactive),1.23% (inactive),88.1,89.3,-4.87% (inactive),-2.83% (inactive)
COc1ccc(CCNc2oc(-c3ccccc3OC)nc2C#N)cc1,88,106% (inactive),88% (inactive),86.4% (inactive),95.2% (inactive),0.34% (inactive),94.8,95.2,-1.43% (inactive),-11% (inactive)
